# ChEMBL document CHEMBL4130484, “Identification and optimization of novel 6-acylamino-2-aminoquinolines as potent Hsp90 C-terminal inhibitors” (Eur J Med Chem, 2017)
# Active and inactive are the calls of the source. The rule behind the calls is not given here.
# Columns and labels:
# MCF7 [1] = experiment: Antiproliferative activity against human MCF7 cells incubated for 72 hrs by MTT assay; type: functional, cell-based; settings: MCF7, 72 h
# Outline: (§1)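 MTT antiproliferation assay in MCF7 and SKBr3 breast cancer cells; IC50 determined.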
# SK-BR-3 = experiment: Antiproliferative activity against human SKBR3 cells incubated for 72 hrs by MTT assay; type: functional, cell-based; settings: SK-BR-3, 72 h; outline: as §1
# MCF7 [2] = experiment: Growth inhibition of human MCF7 cells at 50 uM incubated for 72 hrs by MTT assay; type: functional; settings: MCF7, 72 h, read-out: GI
# Outline: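 MTT screen in MCF7 cells at a single concentration of 50 µM; growth inhibition rate recorded.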
# [3] = Permeability coefficient of the compound at pH 7.4 by double-sink PAMPA; type: ADME; settings: read-out: permeability
# Outline: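 Double-sink PAMPA at pH 7.4 on a PAMPA Explorer instrument; Pe reported as mean ± SD, n = 3.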
# [4] = Distribution coefficient, log D of the compound at pH 7.4; type: physicochemical; settings: octanol/water
# Outline: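 Log D at pH 7.4 measured on a PULSE platform.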
# [5] = Intrinsic aqueous solubility of the compound; type: physicochemical
# Outline: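 Intrinsic aqueous solubility determined on a Gemini Profiler instrument.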
# [6] = target: T1, Heat shock protein HSP90 (Homo sapiens) (UniProt P07900+P08238); experiment: Inhibition of HSP90 C-terminal in human MCF7 cells assessed as reduction in CDK6 protein expression at 5 to 20 uM incubated for 24 hrs by Western blot method; type: cell-based
# Outline: (§2)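 MCF7 cells incubated 24 h with various concentrations, then client protein levels read by Western blot. β-Actin served as loading control. AT13387 (1.0 µM), an N-terminal Hsp90 inhibitor, was the positive control.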
# [7] = target: T1, Heat shock protein HSP90 (Homo sapiens); experiment: Inhibition of HSP90 C-terminal in human MCF7 cells assessed as reduction in ERK protein expression at 5 to 20 uM incubated for 24 hrs by Western blot method; type: cell-based; outline: as §2
# [8] = target: T1, Heat shock protein HSP90 (Homo sapiens); experiment: Inhibition of HSP90 C-terminal in human MCF7 cells assessed as reduction in Akt protein expression at 5 to 20 uM incubated for 24 hrs by Western blot method; type: cell-based; outline: as §2
Structure (SMILES),IC50 (MCF7 [1]) [µM],IC50 (SK-BR-3) [µM],inhibition of growth at 50 µM (MCF7 [2]) [%],also measured
CCN(CC)c1cc(C)c2cc(NC(=O)c3ccc(Cl)c(Cl)c3)ccc2n1,> 50,41.2,–,–
COc1cc(NC(=O)N2CCC(CC(=O)NCCN3CCCC3)CC2)cc(OC)c1OC,–,–,< 50,–
Cc1cc(N2CCCCC2)nc2ccc(NC(=O)c3ccc(Cl)c(Cl)c3)cc12,31.1,42.5,–,–
CCN1CCN(c2cc(C)c3cc(NC(=O)c4ccccc4Br)ccc3n2)CC1,27.5,39.2,–,–
CCn1c(C(=O)NCCN2CCOCC2)cc2cc(NC(=O)c3ccc(F)cc3)ccc21,–,–,< 50,–
CCN1CCN(c2cc(C)c3cc(NC(=O)c4ccco4)ccc3n2)CC1,41.2,37.5,–,–
CCN1CCN(c2cc(C)c3cc(NC(=O)c4ccc[nH]4)ccc3n2)CC1,14.7,13.2,–,–
COc1ccc(NC(=O)c2nnc(COCC(=O)NCCN(C)C)s2)cc1,–,–,< 50,–
CCN1CCN(CCCNC(=O)c2nc(-c3nn(-c4ccc(C)cc4)c(=O)n(C)c3=O)no2)CC1,–,–,< 50,–
Cc1cc(N(C)C)nc2ccc(NC(=O)c3ccc(Cl)c(Cl)c3)cc12,33.3,> 50,–,–
O=C(NCCCN1CCOCC1)c1ccc(NC(=O)c2nnc(COc3ccccc3)s2)cc1,–,–,50.6,–
COc1ccc(C(=O)Nc2nc(CC(=O)N3CCN(c4ccccc4)CC3)cs2)cc1OC,–,–,< 50,–
CCc1ccccc1C(=O)Nc1ccc2nc(N3CCN(CC)CC3)cc(C)c2c1,15.8,23.9,–,–
CCN1CCN(C(=O)CSCc2nnc(C(=O)Nc3ccc(OC)cc3)s2)CC1,–,–,< 50,–
COCc1nnc(C(=O)Nc2ccc(C(=O)NCCCN3CCCCC3)cc2)s1,–,–,< 50,–
CCNc1cc(C)c2cc(NC(=O)c3ccc(Cl)c(Cl)c3)ccc2n1,48.6,28.2,–,–
CCN1CCN(c2cc(C)c3cc(NC(=O)c4ccccc4F)ccc3n2)CC1,32.6,38.1,–,–
CCN1CCN(c2cc(C)c3cc(NC(=O)c4ccncc4)ccc3n2)CC1,> 50,> 50,–,–
Cc1cc(N2CCCC2)nc2ccc(NC(=O)c3ccc(Cl)c(Cl)c3)cc12,26.3,43.4,–,–
COc1ccc(C(=O)Nc2ccc3nc(CN4CCN(C)CC4)n(C)c3c2)cc1OC,–,–,50.8,–
COc1ccc(C(=O)Nc2cnn(-c3ncc(N4CCSCC4)cn3)c2)cc1F,–,–,< 50,–
CCN1CCN(c2cc(C)c3cc(NC(=O)c4ccccc4Cl)ccc3n2)CC1,> 50,> 50,–,–
CCN1CCN(Cc2nc3ccc(NC(=O)c4ccc(OC)cc4)cc3n2C(C)C)CC1,–,–,55,–
O=C(Nc1nc(C(=O)NCCCN2CCCC2=O)cs1)c1ccc2c(c1)OCO2,–,–,< 50,–
COc1ccc(C(=O)Nc2ccc3nc(SCC(=O)N4CCCC4)sc3c2)cc1,–,–,62.5,–
O=C(Nc1nc(C(=O)NCCN2CCCCC2)cs1)c1ccc2c(c1)OCO2,–,–,< 50,–
CCN(CC)CCOC(=O)c1ccc(NC(=O)c2ccc(OC)cc2)cc1,–,–,< 50,–
COc1ccc(-c2noc(C(=O)NCc3ccc(CN4CCOCC4)cc3)n2)cc1OC,–,–,< 50,–
CCN1CCN(c2cc(C)c3cc(NC(=O)c4cccnc4)ccc3n2)CC1,26.6,10.6,–,–
CCCOc1cccc(C(=O)NC(=S)Nc2ccc(N3CCCCC3)c(Cl)c2)c1,–,–,< 50,–

# The remaining molecules from weak to strong by IC50 (MCF7 [1]), led by results:
IC50 (MCF7 [1]) [µM],IC50 (SK-BR-3) [µM],Structure (SMILES),inhibition of growth at 50 µM (MCF7 [2]) [%],also measured
14.2,18.4,CCN1CCN(c2cc(C)c3cc(NC(=O)c4ccccc4)ccc3n2)CC1,–,–
13.2,15.7,CCN1CCN(c2cc(C)c3cc(NC(=O)c4ccccc4OC)ccc3n2)CC1,–,–
12,15.1,Cc1cc(N2CCOCC2)nc2ccc(NC(=O)c3ccc(Cl)c(Cl)c3)cc12,–,–
11.6,13.3,CCN1CCN(c2cc(C)c3cc(NC(=O)c4cccc(Br)c4)ccc3n2)CC1,–,–
10.9,29.2,CCN1CCN(c2cc(C)c3cc(NC(=O)c4ccccc4C)ccc3n2)CC1,–,–
8.92,24.9,CCN1CCN(c2cc(C)c3cc(NC(=O)c4cccc(F)c4)ccc3n2)CC1,–,–
8.41,8.09,Cc1oc2ncn(CC(C)C)c(=O)c2c1C(=O)Nc1ccc(C(=O)NCCN2CCCC2)nc1,90.4,inhibition [6]: inactive; inhibition [7]: inactive; inhibition [8]: inactive
7.8,13.7,CCN1CCN(c2cc(C)c3cc(NC(=O)c4cccc(C)c4)ccc3n2)CC1,–,–
7.69,9,CCN1CCN(c2cc(C)c3cc(NC(=O)c4ccc(OC)cc4)ccc3n2)CC1,–,–
7.06,3.76,CCN1CCN(c2cc(C)c3cc(NC(=O)c4ccc5ccccc5n4)ccc3n2)CC1,–,–
6.74,11.4,CCN1CCN(c2cc(C)c3cc(NC(=O)c4ccc(C)cc4)ccc3n2)CC1,–,–
6.09,2.66,CCN1CCN(c2cc(C)c3cc(NC(=O)c4cc(Cl)cc(Cl)c4)ccc3n2)CC1,–,–
5.94,6.31,CCN1CCN(c2cc(C)c3cc(NC(=O)c4ccc(Br)cc4)ccc3n2)CC1,–,–
5.38,4.99,CCN(CC)CCOC(=O)c1ccc(NC(=O)C2=CC3C(c4ccccc4F)=NN(C)C3S2)cc1 (centres undefined),99.6,inhibition [6]: inactive; inhibition [7]: inactive; inhibition [8]: inactive
5.23,9.16,Cc1cc(NCCN2CCOCC2)nc2ccc(NC(=O)c3ccc(Cl)c(Cl)c3)cc12,–,Papp [3]: 498 nm/s; logD [4]: 2.64; solubility [5]: 0.0762 mg/mL
5.23,1.98,CCN1CCN(c2cc(C)c3cc(NC(=O)c4ccc(F)c(F)c4)ccc3n2)CC1,–,–
4.86,3.33,CCN1CCN(c2cc(C)c3cc(NC(=O)c4cccc(OC)c4)ccc3n2)CC1,96.9,inhibition [6]: Active; inhibition [7]: Active; inhibition [8]: Active

IC50 (MCF7 [1]) [µM],IC50 (SK-BR-3) [µM],Structure (SMILES),inhibition of growth at 50 µM (MCF7 [2]) [%],also measured
4.61,12.6,CCN1CCN(c2cc(C)c3cc(NC(=O)c4ccc5c(c4)OCO5)ccc3n2)CC1,–,–
4.03,19.8,CCN1CCN(c2cc(C)c3cc(NC(=O)c4ccc(F)cc4)ccc3n2)CC1,–,–
3.82,17.8,CCN1CCN(c2cc(C)c3cc(NC(=O)c4cccc(Cl)c4)ccc3n2)CC1,–,–
3.65,2.71,CCN1CCN(c2cc(C)c3cc(NC(=O)c4ccc(OC)c(OC)c4)ccc3n2)CC1,–,–
3.06,9.85,CCc1ccc(C(=O)Nc2ccc3nc(N4CCN(CC)CC4)cc(C)c3c2)cc1,–,–
3,6.32,Cc1cc(N2CCN(C)CC2)nc2ccc(NC(=O)c3ccc(Cl)c(Cl)c3)cc12,–,–
2.95,2.55,CCN1CCN(c2cc(C)c3cc(NC(=O)c4cc5ccccc5[nH]4)ccc3n2)CC1,–,–
2.55,6.67,Cc1cc(NCCN(C)C)nc2ccc(NC(=O)c3ccc(Cl)c(Cl)c3)cc12,–,Papp [3]: 31.3 nm/s; logD [4]: 1.47; solubility [5]: 0.122 mg/mL
2.52,6.35,CNc1cc(C)c2cc(NC(=O)c3ccc(Cl)c(Cl)c3)ccc2n1,–,–
1.71,6.68,Cc1cc(N2CCN(C(C)C)CC2)nc2ccc(NC(=O)c3ccc(Cl)c(Cl)c3)cc12,–,–
1.7,2.69,Cc1cc(NCCN2CCN(C)CC2)nc2ccc(NC(=O)c3ccc(Cl)c(Cl)c3)cc12,–,Papp [3]: 77.1 nm/s; logD [4]: 1.73; solubility [5]: 0.106 mg/mL
1.53,3.02,CCN1CCN(c2cc(C)c3cc(NC(=O)c4ccc(Cl)cc4)ccc3n2)CC1,–,–
1.42,3.71,CCN(CC)CCNc1cc(C)c2cc(NC(=O)c3ccc(Cl)c(Cl)c3)ccc2n1,–,Papp [3]: 281 nm/s; logD [4]: 1.66; solubility [5]: 0.0952 mg/mL
1.38,2.16,CCN1CCN(c2cc(C)c3cc(NC(=O)c4ccc(Cl)c(Cl)c4)ccc3n2)CC1,–,Papp [3]: 259 nm/s; logD [4]: 3.67; solubility [5]: 0.0113 mg/mL
1.28,9.53,Cc1cc(NCCN2CCCC2)nc2ccc(NC(=O)c3ccc(Cl)c(Cl)c3)cc12,–,Papp [3]: 208 nm/s; logD [4]: 1.72; solubility [5]: 0.0845 mg/mL
0.032,0.045,CC(C)c1cc(C(=O)N2Cc3ccc(CN4CCN(C)CC4)cc3C2)c(O)cc1O [ONALESPIB],–,–
